Assay results as given in ChEMBL document CHEMBL3045126, “Antifungal activities of major tea leaf volatile constituents toward Colletorichum camelliae Massea” (2006).
In brackets after ≈: the same amount, converted by molar mass.

tested on: Colletotrichum camelliae; assay: Antifungal activity against Colletotrichum camelliae assessed as inhibition of mycelial growth at 500 ug/mL measured after 5 days of cultivation; assay type: functional; settings: 120 h, read-out: GI
How it was run: (§1)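 Volatile constituents emulsified with emulsifier 0203-B (0.01% in medium) and mixed into PDA at 100, 500, 1000, 1500 or 2000 µg/mL in 9 cm plates. A 4 mm mycelial disk cut from a 4-day-old culture was placed centrally. Incubation was 5 days at 25 °C. Colony diameter was the mean of two readings. Inhibition = (C−T)×100/C against untreated and emulsifier controls. Three replicates.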

Row | SMILES | inhibition of growth at 500 µg/mL
1 | C=C[C@]1(C)CC[C@@H](C(C)(C)O)O1 [(E)-LINALOOL OXIDE] | 40.7%
2 | OCc1ccccc1 [BENZYL ALCOHOL] | 46.3%
3 | CC/C=C\CCO [CIS-3-HEXENOL] | 44.4%
4 | C=C[C@]1(C)CC[C@H](C(C)(C)O)O1 [CIS-FURANOID] | 40.7%
5 | CC(C)=CCC/C(C)=C/CO [GERANIOL] | 100%
6 | C=CC(C)(O)CCC=C(C)C (stereo not drawn) [LINALOOL] | 46.3%
7 | COC(=O)c1ccccc1O [METHYL SALICYLATE] | 50%
8 | OCCc1ccccc1 [PHENYLETHYL ALCOHOL] | 46.3%

tested on: Colletotrichum camelliae; assay: Antifungal activity against Colletotrichum camelliae assessed as inhibition of mycelial growth at 100 ug/mL measured after 5 days of cultivation; assay type: functional; settings: 120 h, read-out: GI; how it was run: as §1

Row | SMILES | inhibition of growth at 100 µg/mL
9 | C=C[C@]1(C)CC[C@@H](C(C)(C)O)O1 [(E)-LINALOOL OXIDE] | 37%
10 | OCc1ccccc1 [BENZYL ALCOHOL] | 44.4%
11 | CC/C=C\CCO [CIS-3-HEXENOL] | 42.6%
12 | C=C[C@]1(C)CC[C@H](C(C)(C)O)O1 [CIS-FURANOID] | 37%
13 | CC(C)=CCC/C(C)=C/CO [GERANIOL] | 58.1%
14 | C=CC(C)(O)CCC=C(C)C (stereo not drawn) [LINALOOL] | 37%
15 | COC(=O)c1ccccc1O [METHYL SALICYLATE] | 42.6%
16 | OCCc1ccccc1 [PHENYLETHYL ALCOHOL] | 51.9%

tested on: Colletotrichum camelliae; assay: Antifungal activity against Colletotrichum camelliae assessed as inhibition of mycelial growth at 1500 ug/mL measured after 5 days of cultivation; assay type: functional; settings: 120 h, read-out: GI; how it was run: as §1

Row | SMILES | inhibition of growth at 1500 µg/mL
17 | C=C[C@]1(C)CC[C@@H](C(C)(C)O)O1 [(E)-LINALOOL OXIDE] | 48.1%
18 | OCc1ccccc1 [BENZYL ALCOHOL] | 68.5%
19 | CC/C=C\CCO [CIS-3-HEXENOL] | 74.1%
20 | C=C[C@]1(C)CC[C@H](C(C)(C)O)O1 [CIS-FURANOID] | 48.1%
21 | CC(C)=CCC/C(C)=C/CO [GERANIOL] | 100%
22 | C=CC(C)(O)CCC=C(C)C (stereo not drawn) [LINALOOL] | 100%
23 | COC(=O)c1ccccc1O [METHYL SALICYLATE] | 100%
24 | OCCc1ccccc1 [PHENYLETHYL ALCOHOL] | 85.2%

tested on: Colletotrichum camelliae; assay: Antifungal activity against Colletotrichum camelliae assessed as inhibition of mycelial growth measured after 5 days of cultivation; assay type: functional; settings: 120 h; how it was run: as §1

Row | SMILES | MIC
25 | C=C[C@]1(C)CC[C@@H](C(C)(C)O)O1 [(E)-LINALOOL OXIDE] | > 2380 µg/mL
26 | OCc1ccccc1 [BENZYL ALCOHOL] | 2600 µg/mL (≈ 24 mM)
27 | CC/C=C\CCO [CIS-3-HEXENOL] | > 2120 µg/mL
28 | C=C[C@]1(C)CC[C@H](C(C)(C)O)O1 [CIS-FURANOID] | > 2380 µg/mL
29 | CC(C)=CCC/C(C)=C/CO [GERANIOL] | 440 µg/mL (≈ 2.85 mM)
30 | C=CC(C)(O)CCC=C(C)C (stereo not drawn) [LINALOOL] | 1380 µg/mL (≈ 8.92 mM)
31 | COC(=O)c1ccccc1O [METHYL SALICYLATE] | 1770 µg/mL (≈ 11.6 mM)
32 | OCCc1ccccc1 [PHENYLETHYL ALCOHOL] | 2040 µg/mL (≈ 16.7 mM)

tested on: Colletotrichum camelliae; assay: Antifungal activity against Colletotrichum camelliae assessed as inhibition of mycelial growth at 2000 ug/mL measured after 5 days of cultivation; assay type: functional; settings: 120 h, read-out: GI; how it was run: as §1

Row | SMILES | inhibition of growth at 2000 µg/mL
33 | C=C[C@]1(C)CC[C@@H](C(C)(C)O)O1 [(E)-LINALOOL OXIDE] | 57.4%
34 | OCc1ccccc1 [BENZYL ALCOHOL] | 83.3%
35 | CC/C=C\CCO [CIS-3-HEXENOL] | 79.6%
36 | C=C[C@]1(C)CC[C@H](C(C)(C)O)O1 [CIS-FURANOID] | 57.4%
37 | CC(C)=CCC/C(C)=C/CO [GERANIOL] | 100%
38 | C=CC(C)(O)CCC=C(C)C (stereo not drawn) [LINALOOL] | 100%
39 | COC(=O)c1ccccc1O [METHYL SALICYLATE] | 100%
40 | OCCc1ccccc1 [PHENYLETHYL ALCOHOL] | 92.6%

tested on: Colletotrichum camelliae; assay: Antifungal activity against Colletotrichum camelliae assessed as inhibition of mycelial growth at 1000 ug/mL measured after 5 days of cultivation; assay type: functional; settings: 120 h, read-out: GI; how it was run: as §1

Row | SMILES | inhibition of growth at 1000 µg/mL
41 | C=C[C@]1(C)CC[C@@H](C(C)(C)O)O1 [(E)-LINALOOL OXIDE] | 44.4%
42 | OCc1ccccc1 [BENZYL ALCOHOL] | 61.1%
43 | CC/C=C\CCO [CIS-3-HEXENOL] | 61.1%
44 | C=C[C@]1(C)CC[C@H](C(C)(C)O)O1 [CIS-FURANOID] | 44.4%
45 | CC(C)=CCC/C(C)=C/CO [GERANIOL] | 100%
46 | C=CC(C)(O)CCC=C(C)C (stereo not drawn) [LINALOOL] | 50%
47 | COC(=O)c1ccccc1O [METHYL SALICYLATE] | 55.6%
48 | OCCc1ccccc1 [PHENYLETHYL ALCOHOL] | 70.4%
